Reference: PMC11336813 (Heliyon, 2024)
Where two headings read alike, the source gives them in different places.

Key:
[1] = assay type: physicochemical; settings: n = 5
[2] = cited from earlier work
Free = assay type: in vivo, children with epilepsy
Outline: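 Children aged 0–16 y on an unchanged oral PER dose for ≥4 weeks, dosed in the evening. Blood (2 mL, EDTA) drawn 8:00–10:00 a.m. next day, spun 1 610 ×g for 5 min, and plasma stored at −80 °C. Plasma (200 μL) ultrafiltered at 13 680 ×g for 20 min at 4 °C. Ultrafiltrate (40 μL) plus PER-D5 internal standard was methanol-precipitated, then run on C18 reversed-phase positive-mode MRM against a least-squares linear calibration.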

plasma proteins = settings: cited from earlier work
[3] = Total PER plasma concentration by HPLC-MS/MS; assay type: in vivo, children with epilepsy
[4] = cited from earlier work; remark: listed apart in the source
CYP2C9 = settings: human liver microsomes; cited from earlier work
CYP3A4 = settings: human liver microsomes; cited from earlier work
CYP2C19 = settings: human liver microsomes; cited from earlier work
[5] = 57 plasma samples, steady state
[6] = Group A: cotherapy enzyme inducers, n = 11
[7] = Group B: cotherapy not strong enzyme inducers/not inhibitors, n = 10
[8] = Group C: cotherapy enzyme inhibitors (VPA), n = 31
[9] = Group D: cotherapy enzyme inducers + VPA, n = 5
[10] = patient No. 25, PER 5 mg·d^−1 with VPA

SMILES: N#Cc1ccccc1-c1cc(-c2ccccn2)cn(-c2ccccc2)c1=O [PER, Perampanel]
- Autosampler 5°C-8 h (x̄ ± s) ([1]; nominal 1 ng·mL^−1): 1.03 ± 0.05 ng/mL
- frozen at −20 °C for 15 days (x̄ ± s) ([1]; nominal 1 ng·mL^−1): 0.96 ± 0.09 ng/mL
- frozen at −20 °C for 30 days (x̄ ± s) ([1]; nominal 1 ng·mL^−1): 0.96 ± 0.08 ng/mL
- frozen at −80 °C for 45 days (x̄ ± s) ([1]; nominal 1 ng·mL^−1): 0.97 ± 0.02 ng/mL
- frozen at −80 °C for 60 days (x̄ ± s) ([1]; nominal 1 ng·mL^−1): 0.95 ± 0.07 ng/mL
- Short-term 4 h (x̄ ± s) ([1]; nominal 1 ng·mL^−1, room temperature (about 25 °C) 4 h): 1.01 ± 0.09 ng/mL
- Freeze-thaw Stability (x̄ ± s) ([1]; nominal 1 ng·mL^−1, three freeze–thaw cycles (−20 °C/room temperature)): 1.02 ± 0.05 ng/mL
- Autosampler 5°C-8 h (x̄ ± s) ([1]; nominal 10 ng·mL^−1): 9.99 ± 0.37 ng/mL
- frozen at −20 °C for 15 days (x̄ ± s) ([1]; nominal 10 ng·mL^−1): 9.99 ± 0.22 ng/mL
- frozen at −20 °C for 30 days (x̄ ± s) ([1]; nominal 10 ng·mL^−1): 9.79 ± 0.21 ng/mL
- frozen at −80 °C for 45 days (x̄ ± s) ([1]; nominal 10 ng·mL^−1): 10.03 ± 0.38 ng/mL
- frozen at −80 °C for 60 days (x̄ ± s) ([1]; nominal 10 ng·mL^−1): 10.85 ± 0.38 ng/mL
- Short-term 4 h (x̄ ± s) ([1]; nominal 10 ng·mL^−1, room temperature 4 h): 9.94 ± 0.42 ng/mL
- Freeze-thaw Stability (x̄ ± s) ([1]; nominal 10 ng·mL^−1, three freeze–thaw cycles): 9.99 ± 0.08 ng/mL
- Autosampler 5°C-8 h (x̄ ± s) ([1]; nominal 40 ng·mL^−1): 37.53 ± 1.46 ng/mL
- frozen at −20 °C for 15 days (x̄ ± s) ([1]; nominal 40 ng·mL^−1): 39.06 ± 1.06 ng/mL
- frozen at −20 °C for 30 days (x̄ ± s) ([1]; nominal 40 ng·mL^−1): 38.87 ± 1.52 ng/mL
- frozen at −80 °C for 45 days (x̄ ± s) ([1]; nominal 40 ng·mL^−1): 43.90 ± 1.23 ng/mL
- frozen at −80 °C for 60 days (x̄ ± s) ([1]; nominal 40 ng·mL^−1): 43.64 ± 1.27 ng/mL
- Short-term 4 h (x̄ ± s) ([1]; nominal 40 ng·mL^−1, room temperature 4 h): 38.09 ± 1.40 ng/mL
- Freeze-thaw Stability (x̄ ± s) ([1]; nominal 40 ng·mL^−1, three freeze–thaw cycles): 37.39 ± 0.53 ng/mL
- Autosampler 5°C-8 h (x̄ ± s) ([1]; nominal 120 ng·mL^−1): 113.16 ± 0.76 ng/mL
- frozen at −20 °C for 15 days (x̄ ± s) ([1]; nominal 120 ng·mL^−1): 121.27 ± 3.40 ng/mL
- frozen at −20 °C for 30 days (x̄ ± s) ([1]; nominal 120 ng·mL^−1): 119.85 ± 2.22 ng/mL
- frozen at −80 °C for 45 days (x̄ ± s) ([1]; nominal 120 ng·mL^−1): 130.97 ± 2.18 ng/mL
- frozen at −80 °C for 60 days (x̄ ± s) ([1]; nominal 120 ng·mL^−1): 132.67 ± 1.39 ng/mL
- Short-term 4 h (x̄ ± s) ([1]; nominal 120 ng·mL^−1, room temperature 4 h): 111.97 ± 2.47 ng/mL
- Freeze-thaw Stability (x̄ ± s) ([1]; nominal 120 ng·mL^−1, three freeze–thaw cycles): 115.95 ± 6.88 ng/mL
- Plasma half-life [2]: approximately 105 h
- Decrease of mean PER AUC values ([2]; with OXC): 50%
- Decrease in blood concentration ([2]; with drugs that induce liver CYP3A4/5): 2–3 fold
- Decrease in PER plasma concentrations ([2]; with enzyme-induced AEDs (OXC, CBZ, PHB)): 2–3 fold
- Free concentration, range (Free; [5]): 0.42 to 23.14 ng/mL
- Free concentration, mean ± SD (Free; 57 plasma samples, steady state, oral PER 2.00–8.00 mg·d^−1): 8.09 ± 5.85 ng/mL
- Free PER concentration, mean ± SD (Free; [6]): 4.80 ± 3.70 ng/mL
- Free PER concentration, mean ± SD (Free; [7]): 5.28 ± 5.57 ng/mL
- Free PER concentration, mean ± SD (Free; [8]): 9.84 ± 5.66 ng/mL
- Free PER concentration, mean ± SD (Free; [9]): 10.09 ± 7.54 ng/mL
- Free PER concentration, mean ± SD (Free; VPA cotherapy, n = 36): 9.87 ± 5.83 ng/mL
- Free drug PER concentration (Free; child No. 38, PER 2 mg·d^−1): 1.95 ng/mL
- Free PER concentration, mean ± SD (Free; not VPA cotherapy, n = 21): 5.03 ± 4.57 ng/mL
- Free drug PER concentration (Free; [10]): 17.71 ng/mL
- Bound to plasma proteins (plasma proteins; after oral administration): 95%
- Free PER available to exert pharmacological effects (plasma proteins): 5%
- Total concentration, range [3, 5]: 90.17 to 1867.73 ng/mL
- Total PER concentration, mean ± SD [3, 6]: 311.32 ± 190.14 ng/mL
- Total PER concentration, mean ± SD [3, 7]: 490.97 ± 255.71 ng/mL
- Total PER concentration, mean ± SD [3, 8]: 745.60 ± 415.53 ng/mL
- Total PER concentration, mean ± SD [3, 9]: 780.14 ± 459.18 ng/mL
- Total PER concentration, mean ± SD ([3]; VPA cotherapy, n = 36): 750.40 ± 415.02 ng/mL
- Total drug PER concentration ([3]; child No. 38, PER 2 mg·d^−1): 289.24 ng/mL
- Total PER concentration, mean ± SD ([3]; not VPA cotherapy, n = 21): 396.87 ± 236.55 ng/mL
- Total drug PER concentration [3, 10]: 1158.38 ng/mL
- Reference range of blood (total) PER concentration [4]: 86 to 1000 ng/mL

SMILES: CCCC(CCC)C(=O)O [VPA, valproic acid]
- Inhibition of CYP2C9 activity (CYP2C9): potent inhibition
- Inhibitory effect on CYP3A4 (CYP3A4): minor inhibitory effects
- Inhibitory effect on CYP2C19 (CYP2C19): minor inhibitory effects
